Experimental data taken from ChEMBL document CHEMBL2434897, “Synthesis of 15-methylene-eburnamonine from (+)-vincamine, evaluation of anticancer activity, and investigation of mechanism of action by quantitative NMR” (Bioorg Med Chem Lett, 2013).

How the values were obtained:
MDA-MB-231 = assay: Cytotoxicity against human MDA-MB-231 cells after 96 hrs by MTS assay; assay type: functional, cell-based; conditions: MDA-MB-231, 96 h
U-266 = assay: Cytotoxicity against human U266 cells after 96 hrs by MTS assay; assay type: functional, cell-based; conditions: U-266, 96 h
How it was run: (§1)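 Cells kept in RPMI-1640 with 10% FBS and 1% penicillin/streptomycin at 37 °C under humidified 5% CO2. Seeded at 25,000 cells/well (KMS-12BM, RPMI-8226, U266) or 5000 cells/well (LNCaP), then exposed to graded drug concentrations or DMSO vehicle for 96 h. MTS read-out at OD 492 nm. LC50 from four-parameter logistic fit of log-transformed, vehicle-normalized OD; ≥3 independent experiments in triplicate.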

[1] = Cytotoxicity against human KMS-12-BM cells after 96 hrs by MTS assay; assay type: functional, cell-based; how it was run: as §1
[2] = Cytotoxicity against human FnMSC cells after 96 hrs by MTS assay; assay type: cell-based; conditions: read-out: LC50
RPMI-8226 = assay: Cytotoxicity against human RPMI8226 cells after 96 hrs by MTS assay; assay type: functional, cell-based; conditions: RPMI-8226, 96 h; how it was run: as §1
LNCaP = assay: Cytotoxicity against human LNCAP cells after 96 hrs by MTS assay; assay type: functional, cell-based; how it was run: as §1

## C=C1C(=O)n2c3c(c4ccccc42)CCN2CCC[C@]1(CC)[C@@H]32
MDA-MB-231
  LC50: 14.1 µM
U-266
  LC50: 4.3 µM
[1]
  LC50: 4 µM
[2]
  CC50 at 96 h: 16.7 µM
RPMI-8226
  LC50: 12.2 µM
LNCaP
  LC50: 9.5 µM

## CC[C@]12CCCN3CCc4c(n(c5ccccc45)C(=O)C1)[C@@H]32 [VINBURNINE]
MDA-MB-231
  LC50: 41.8 µM
U-266
  LC50: > 100 µM
[1]
  LC50: > 100 µM
RPMI-8226
  LC50: > 100 µM
LNCaP
  LC50: > 100 µM
